Measurements: ChEMBL document CHEMBL1138188, “Synthesis and anti-HIV activity of D- and L-thietanose nucleosides” (J Med Chem, 2006)
Blank lines part the entries; values can stand above or below the compound they belong to.

What was measured:
[1] = test system: Human immunodeficiency virus 1; experiment: Antiviral activity against HIV1 in human PBMC; assay type: functional, organism-based
Outline: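 PHA-stimulated (2-3 days) human PBM cells from seronegative donors, infected in bulk 1 h with HIV-1 LAI (100 TCID50/1 × 10⁷ cells, flask; or 200 TCID50/6 × 10⁵ cells/well, 24-well), then added to 10-fold serial compound dilutions in RPMI-1640/16% FBS/IL-2/DEAE-dextran. 5 days, 37 °C, 5% CO₂. Supernatant RT activity by poly(rA)·oligo(dT), ³H-TTP incorporation, 2 h 37 °C; EC50/EC90 by median effect method.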

[2] = test system: PBMC; experiment: Cytotoxicity against human PBMC; assay type: functional, cell-based
Outline: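 Uninfected PHA-stimulated human PBM cells, log phase, 5 × 10⁴ cells/well, exposed to 10-fold serial compound dilutions for 5 days at 37 °C, 5% CO₂. MTT overnight, formazan dissolved 5 h, read at 570 nm.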

[3] = test system: CCRF-CEM; experiment: Cytotoxicity against human CEM cells; assay type: functional, cell-based
Outline: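 Log-phase CEM T-lymphoblastoid cells seeded at 2.5 × 10³ cells/well with 10-fold serial compound dilutions, held 4 days at 37 °C, 5% CO₂. MTT dye added overnight, then stop-solubilization 5 h; absorbance at 570 nm.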

[4] = test system: Vero; experiment: Cytotoxicity against Vero cells; assay type: functional, cell-based; conditions: Chlorocebus sabaeus
Outline: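 Log-phase Vero cells seeded at 5 × 10³ cells/well with 10-fold serial compound dilutions, incubated 3 days at 37 °C, 5% CO₂. MTT dye added overnight, formazan solubilized 5 h, absorbance read at 570 nm.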

Structure (SMILES): OC[C@H]1[C@H](CO)S[C@@H]1n1cnc2c(O)ncnc21
EC50 [1]: > 100 µM
EC90 [1]: > 100 µM
IC50 [2]: > 100 µM
IC50 [3]: > 100 µM
IC50 [4]: > 100 µM

Structure (SMILES): Nc1nc(O)c2ncn([C@@H]3S[C@H](CO)[C@H]3CO)c2n1
EC50 [1]: > 100 µM
EC90 [1]: > 100 µM
IC50 [2]: > 100 µM
IC50 [3]: > 100 µM
IC50 [4]: > 100 µM

Structure (SMILES): Cc1cn([C@@H]2S[C@H](CO)[C@H]2CO)c(=O)[nH]c1=O
EC50 [1]: > 100 µM
EC90 [1]: > 100 µM
IC50 [2]: > 100 µM
IC50 [3]: > 100 µM
IC50 [4]: > 100 µM

Structure (SMILES): Cc1cn([C@H]2S[C@@H](CO)[C@@H]2CO)c(=O)[nH]c1=O
EC50 [1]: > 100 µM
EC90 [1]: > 100 µM
IC50 [2]: > 100 µM
IC50 [3]: > 100 µM
IC50 [4]: > 100 µM

Structure (SMILES): OC[C@H]1[C@H](n2cnc3c(O)ncnc32)S[C@@H]1CO
EC50 [1]: > 100 µM
EC90 [1]: > 100 µM
IC50 [2]: > 100 µM
IC50 [3]: > 100 µM
IC50 [4]: > 100 µM

Structure (SMILES): Nc1nc(O)c2ncn([C@H]3S[C@@H](CO)[C@@H]3CO)c2n1
EC50 [1]: > 100 µM
EC90 [1]: > 100 µM
IC50 [2]: > 100 µM
IC50 [3]: > 100 µM
IC50 [4]: > 100 µM

Structure (SMILES): Nc1ncnc2c1ncn2[C@H]1S[C@@H](CO)[C@@H]1CO
EC50 [1]: > 100 µM
EC90 [1]: > 100 µM
IC50 [2]: > 100 µM
IC50 [3]: > 100 µM
IC50 [4]: > 100 µM

Structure (SMILES): O=c1ccn([C@H]2S[C@@H](CO)[C@@H]2CO)c(=O)[nH]1
EC50 [1]: > 100 µM
EC90 [1]: > 100 µM
IC50 [2]: > 100 µM
IC50 [3]: > 100 µM
IC50 [4]: > 100 µM

Structure (SMILES): Nc1ncnc2c1ncn2[C@@H]1S[C@H](CO)[C@H]1CO
EC50 [1]: > 100 µM
EC90 [1]: > 100 µM
IC50 [2]: > 100 µM
IC50 [3]: > 100 µM
IC50 [4]: > 100 µM

Structure (SMILES): Nc1nc(=O)n([C@@H]2S[C@H](CO)[C@H]2CO)cc1Cl
EC50 [1]: > 100 µM
EC90 [1]: > 100 µM
IC50 [2]: > 100 µM
IC50 [3]: > 100 µM
IC50 [4]: > 100 µM

Structure (SMILES): Cc1cn([C@H]2C[C@H](N=[N+]=[N-])[C@@H](CO)O2)c(=O)[nH]c1=O [ZIDOVUDINE]
EC90 [1]: 0.01 µM
IC50 [2]: > 100 µM

Further compounds by falling EC50 [1], results first:

EC50 [1]: 14.1 µM
EC90 [1]: 47.6 µM
Structure (SMILES): Nc1ccn([C@H]2S[C@@H](CO)[C@@H]2CO)c(=O)n1
IC50 [2]: 13.1 µM
IC50 [3]: 45.6 µM
IC50 [4]: > 100 µM

EC50 [1]: 11.5 µM
EC90 [1]: 41.9 µM
Structure (SMILES): Nc1nc(=O)n([C@@H]2S[C@H](CO)[C@H]2CO)cc1Br
IC50 [2]: > 100 µM
IC50 [3]: 1.8 µM
IC50 [4]: > 100 µM

EC50 [1]: 6.9 µM
EC90 [1]: 23.1 µM
Structure (SMILES): O=c1ccn([C@@H]2S[C@H](CO)[C@H]2CO)c(=O)[nH]1
IC50 [2]: 8.5 µM
IC50 [3]: 4.9 µM
IC50 [4]: > 100 µM

EC50 [1]: 5.8 µM
EC90 [1]: 13.9 µM
Structure (SMILES): Nc1nc(=O)n([C@@H]2S[C@H](CO)[C@H]2CO)cc1F
IC50 [2]: < 1 µM
IC50 [3]: 19 µM
IC50 [4]: > 100 µM

EC50 [1]: 1.3 µM
EC90 [1]: 5.3 µM
Structure (SMILES): Nc1ccn([C@@H]2S[C@H](CO)[C@H]2CO)c(=O)n1
IC50 [2]: ≤ 1 µM
IC50 [3]: 4.3 µM
IC50 [4]: 54.8 µM
